These results are taken from ChEMBL document CHEMBL1141227, “Rhodamine-labeled 2beta-carbomethoxy-3beta-(3,4-dichlorophenyl)tropane analogues as high-affinity fluorescent probes for the dopamine transporter” (J Med Chem, 2005).

What all share (type): cell-based, COS-7
Test [1] addresses T1, Sodium-dependent dopamine transporter (Homo sapiens, UniProt Q01959). Nature of the test: Displacement of [3H]dopamine from human DAT expressed in COS7 cells. Put shortly: (§1)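 Ki derived from inhibition of radiolabelled substrate uptake into COS-7 cells transiently expressing hDAT or hNET ([3H]dopamine) or hSERT ([3H]5-HT). […] Three to six experiments in triplicate, mean with SE interval.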
For orientation: Loss of bound radioactivity is the signal in a displacement assay; it reports binding, not function.

For test [2], the target named is Sodium-dependent noradrenaline transporter (Homo sapiens, UniProt P23975). Put plainly: Displacement of [3H]dopamine from human NET expressed in COS7 cells. The method in brief:
as §1

In test [3] the target is Sodium-dependent serotonin transporter (Homo sapiens, UniProt P31645). Nature of the test: Displacement of [3H]5HT from human SERT expressed in COS7 cells. The method in brief: as §1
Sequence of Sodium-dependent serotonin transporter (P31645 whole entry): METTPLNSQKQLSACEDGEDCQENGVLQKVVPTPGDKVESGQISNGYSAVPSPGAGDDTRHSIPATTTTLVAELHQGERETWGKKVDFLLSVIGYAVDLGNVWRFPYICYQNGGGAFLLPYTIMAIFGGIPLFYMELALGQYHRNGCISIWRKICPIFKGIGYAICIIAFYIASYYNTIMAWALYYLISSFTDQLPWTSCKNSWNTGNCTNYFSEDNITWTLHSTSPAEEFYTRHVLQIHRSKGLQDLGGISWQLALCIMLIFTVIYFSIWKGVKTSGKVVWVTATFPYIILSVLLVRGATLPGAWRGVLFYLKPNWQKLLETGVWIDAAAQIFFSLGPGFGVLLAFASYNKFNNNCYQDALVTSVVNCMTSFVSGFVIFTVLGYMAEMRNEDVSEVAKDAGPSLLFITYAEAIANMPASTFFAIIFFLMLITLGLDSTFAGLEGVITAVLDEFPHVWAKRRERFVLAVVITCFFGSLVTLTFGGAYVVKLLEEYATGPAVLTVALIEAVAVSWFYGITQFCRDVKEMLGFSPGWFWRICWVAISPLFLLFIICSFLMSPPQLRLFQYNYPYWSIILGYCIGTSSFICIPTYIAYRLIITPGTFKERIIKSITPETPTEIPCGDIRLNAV
Test [4] concerns the target T1, Sodium-dependent dopamine transporter. Nature of the test: Displacement of [3H]CFT from human DAT expressed in COS7 cells. The method in brief: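 Competition binding on intact COS-7 cells transiently expressing hDAT, with [3H]CFT (2β-carbomethoxy-3β-(4-fluorophenyl)tropane) as radioligand. Ki from nonlinear regression, using a KD for [3H]CFT determined in parallel. Mean of two to three experiments in triplicate, with SE interval.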

Sequence of Sodium-dependent noradrenaline transporter (P23975 whole entry): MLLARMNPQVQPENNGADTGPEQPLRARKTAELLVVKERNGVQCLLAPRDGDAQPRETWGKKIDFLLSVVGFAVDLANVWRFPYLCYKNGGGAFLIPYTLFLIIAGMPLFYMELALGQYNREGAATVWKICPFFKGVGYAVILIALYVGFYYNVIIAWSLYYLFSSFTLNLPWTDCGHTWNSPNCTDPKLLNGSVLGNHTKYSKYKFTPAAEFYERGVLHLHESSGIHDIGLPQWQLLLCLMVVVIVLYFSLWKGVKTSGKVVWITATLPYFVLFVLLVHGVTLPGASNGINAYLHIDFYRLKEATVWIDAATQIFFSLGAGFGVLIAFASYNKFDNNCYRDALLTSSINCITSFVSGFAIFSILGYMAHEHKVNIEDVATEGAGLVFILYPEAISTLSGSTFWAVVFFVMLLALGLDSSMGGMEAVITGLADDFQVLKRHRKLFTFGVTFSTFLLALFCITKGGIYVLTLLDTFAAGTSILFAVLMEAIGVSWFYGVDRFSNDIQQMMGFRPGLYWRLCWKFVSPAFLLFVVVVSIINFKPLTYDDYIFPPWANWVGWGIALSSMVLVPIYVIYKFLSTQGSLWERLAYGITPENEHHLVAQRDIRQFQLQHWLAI
T1 sequence (Q01959 whole entry): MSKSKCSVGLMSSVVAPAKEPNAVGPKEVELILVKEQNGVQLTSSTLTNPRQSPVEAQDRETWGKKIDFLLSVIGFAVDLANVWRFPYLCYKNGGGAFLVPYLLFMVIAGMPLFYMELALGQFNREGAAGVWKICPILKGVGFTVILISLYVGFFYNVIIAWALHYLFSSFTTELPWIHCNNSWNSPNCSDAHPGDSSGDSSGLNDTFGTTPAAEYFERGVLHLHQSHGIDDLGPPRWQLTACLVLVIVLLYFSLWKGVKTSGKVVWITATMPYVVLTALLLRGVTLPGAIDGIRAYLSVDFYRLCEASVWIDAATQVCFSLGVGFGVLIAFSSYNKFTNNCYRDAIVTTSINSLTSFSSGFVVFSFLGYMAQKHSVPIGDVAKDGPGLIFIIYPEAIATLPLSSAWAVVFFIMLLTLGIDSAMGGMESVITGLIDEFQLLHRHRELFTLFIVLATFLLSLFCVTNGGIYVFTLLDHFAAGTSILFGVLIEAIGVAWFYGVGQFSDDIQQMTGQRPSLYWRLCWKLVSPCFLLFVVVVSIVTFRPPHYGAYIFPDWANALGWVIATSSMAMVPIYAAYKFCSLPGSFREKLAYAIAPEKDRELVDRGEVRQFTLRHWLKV

With `CCN(CC)c1ccc2c(-c3ccc(S(=O)(=O)NCCCCCC(=O)NCCN4C5CCC4[C@@H](C(=O)OC)[C@@H](c4ccc(Cl)c(Cl)c4)C5)cc3S(=O)(=O)[O-])c3ccc(=[N+](CC)CC)cc-3oc2c1` (some centres undefined), the Ki – broadly, the equilibrium dissociation constant of an inhibitor or competing ligand from its target – was determined as 62 nM in test [1], 194 nM in test [2], 392 nM in test [3] and 18 nM in test [4].
Turning to `CCN(CC)c1ccc2c(-c3ccc(S(=O)(=O)NC[C@H]4CC[C@H](C(=O)NCCN5C6CCC5[C@@H](C(=O)OC)[C@@H](c5ccc(Cl)c(Cl)c5)C6)CC4)cc3S(=O)(=O)[O-])c3ccc(=[N+](CC)CC)cc-3oc2c1` (some centres undefined), the Ki turned out to be 436 nM in test [1], 627 nM in test [2] and 705 nM in test [3].
With `COC(=O)[C@@H]1C2CCC(C[C@@H]1c1ccc(Cl)c(Cl)c1)N2CCNC(=O)CCCN1CCCc2cc3c(cc21)C(C)(C)C1=CC(=[N+](C)C)C=CC1=C3` (some centres undefined), the Ki is 250 nM in test [1], 308 nM in test [2], 227 nM in test [3] and 50 nM in test [4].
For `CCN(CC)c1ccc2c(-c3ccc(S(=O)(=O)NCCCCCC(=O)NCCOC(=O)[C@@H]4C5CCC(C[C@@H]4c4ccc(Cl)c(Cl)c4)N5C)cc3S(=O)(=O)[O-])c3ccc(=[N+](CC)CC)cc-3oc2c1` (some centres undefined) the same measures were 72 nM, 177 nM, 1490 nM and 27 nM.
On the same counts, the results for `COC(=O)[C@@H]1C2CCC(C[C@@H]1c1ccc(Cl)c(Cl)c1)N2C` (some centres undefined) are 2.3 nM, 5 nM, 12 nM and 0.2 nM.
